Data taken from ChEMBL document CHEMBL2331117 (J Med Chem, 2013).
Values after ≈ are worked out from the molar mass of the structure shown.

Tests used:
Cytochrome P450 2C9 = Cytochrome P450 2C9 (Homo sapiens, UniProt P11712); experiment: Inhibition of CYP2C9 (unknown origin); assay type: ADME
[1] = Metabolic stability in mouse liver microsomes after 30 mins; assay type: ADME, Microsome; details: read-out: Stability
Cytochrome P450 2D6 = Cytochrome P450 2D6 (Homo sapiens, UniProt P10635); experiment: Inhibition of CYP2D6 (unknown origin); assay type: ADME
[2] = Inhibition of mTORC1 (unknown origin)-mediated 4EBP1 phosphorylation after 120 mins by ELISA; design: species or system Homo sapiens
[3] = Inhibition of mTORC1-mediated phosphorylation of S6 at serine 240/244 in human PC3 cells after 3 hrs by ELISA; assay type: cell-based; details: PC-3, 3 h
[4] = biological target: Phosphatidylinositol 4,5-bisphosphate 3-kinase catalytic subunit alpha isoform (Homo sapiens, UniProt P42336); experiment: Inhibition of PI3Kalpha (unknown origin) using PIP2 as substrate after 2 hrs by luminescence assay
Cytochrome P450 3A4 = Cytochrome P450 3A4 (Homo sapiens, UniProt P08684); experiment: Inhibition of CYP3A4 (unknown origin); assay type: ADME
Cytochrome P450 2C8 = biological target: T1, Cytochrome P450 2C8 (Homo sapiens, UniProt P10632); experiment: Inhibition of CYP2C8 (unknown origin); assay type: ADME
T1 sequence (P10632 whole entry): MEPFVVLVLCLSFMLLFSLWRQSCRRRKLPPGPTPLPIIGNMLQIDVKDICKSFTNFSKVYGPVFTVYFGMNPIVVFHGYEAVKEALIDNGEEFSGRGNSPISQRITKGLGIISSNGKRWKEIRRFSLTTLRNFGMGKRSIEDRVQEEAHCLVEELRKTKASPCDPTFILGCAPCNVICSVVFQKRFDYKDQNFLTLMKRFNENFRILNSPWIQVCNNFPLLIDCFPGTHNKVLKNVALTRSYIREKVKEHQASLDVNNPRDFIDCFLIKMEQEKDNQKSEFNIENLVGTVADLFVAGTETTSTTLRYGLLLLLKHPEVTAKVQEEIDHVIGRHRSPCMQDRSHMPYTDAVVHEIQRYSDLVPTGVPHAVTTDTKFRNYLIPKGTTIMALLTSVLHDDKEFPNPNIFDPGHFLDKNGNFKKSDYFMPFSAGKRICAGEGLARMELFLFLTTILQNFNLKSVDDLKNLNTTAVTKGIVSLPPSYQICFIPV

[5] = Inhibition of mTORC2-mediated phosphorylation of AKT at serine 473 in human PC3 cells after 2 hrs and 50 mins by ELISA; assay type: cell-based; details: PC-3
In short: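 Compound in 0.3% DMSO was added for 2 h 50 min, followed by 10 min stimulation with 20 ng/mL EGF. After formaldehyde fixation, pAKT (S473) and total AKT were detected by chemiluminescent cell ELISA. IC50 came from pAKT normalized to total AKT, relative to DMSO control. Mean, n ≥ 2.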

[6] = Apparent permeability across MDCK cells; assay type: ADME, cell-based, Canis lupus familiaris; details: dog
Homo sapiens = species on record: Homo sapiens; experiment: Selectivity ratio of IC50 for PI3Kalpha (unknown origin) to IC50 for mTOR (unknown origin)
[7] = Kinetic solubility of the compound; assay type: physicochemical; details: read-out: Kinetic_solubility
[8] = Plasma concentration in mouse at 100 mg/kg, po after 1 hr; assay type: ADME, organism-based; design: dose 100 mg/kg, route oral
[9] = Plasma concentration in mouse at 100 mg/kg, po after 4 hrs; assay type: ADME, organism-based; design: dose 100 mg/kg, route oral

Sequence of Cytochrome P450 2D6 (P10635 whole entry): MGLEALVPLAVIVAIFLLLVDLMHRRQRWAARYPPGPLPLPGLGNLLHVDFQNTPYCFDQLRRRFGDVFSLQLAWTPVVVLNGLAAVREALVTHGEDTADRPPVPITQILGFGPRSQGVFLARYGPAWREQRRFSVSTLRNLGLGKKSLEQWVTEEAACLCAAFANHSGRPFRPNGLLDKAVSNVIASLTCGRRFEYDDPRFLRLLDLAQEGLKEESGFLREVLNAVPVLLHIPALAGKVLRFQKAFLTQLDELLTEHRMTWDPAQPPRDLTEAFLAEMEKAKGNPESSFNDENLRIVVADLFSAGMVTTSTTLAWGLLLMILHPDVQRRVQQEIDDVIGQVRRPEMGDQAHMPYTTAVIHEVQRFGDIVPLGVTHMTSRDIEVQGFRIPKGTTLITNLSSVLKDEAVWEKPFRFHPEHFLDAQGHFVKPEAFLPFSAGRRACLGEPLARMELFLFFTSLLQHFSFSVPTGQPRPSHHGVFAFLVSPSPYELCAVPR
Sequence of Phosphatidylinositol 4,5-bisphosphate 3-kinase catalytic subunit alpha isoform (P42336 whole entry, canonical isoform): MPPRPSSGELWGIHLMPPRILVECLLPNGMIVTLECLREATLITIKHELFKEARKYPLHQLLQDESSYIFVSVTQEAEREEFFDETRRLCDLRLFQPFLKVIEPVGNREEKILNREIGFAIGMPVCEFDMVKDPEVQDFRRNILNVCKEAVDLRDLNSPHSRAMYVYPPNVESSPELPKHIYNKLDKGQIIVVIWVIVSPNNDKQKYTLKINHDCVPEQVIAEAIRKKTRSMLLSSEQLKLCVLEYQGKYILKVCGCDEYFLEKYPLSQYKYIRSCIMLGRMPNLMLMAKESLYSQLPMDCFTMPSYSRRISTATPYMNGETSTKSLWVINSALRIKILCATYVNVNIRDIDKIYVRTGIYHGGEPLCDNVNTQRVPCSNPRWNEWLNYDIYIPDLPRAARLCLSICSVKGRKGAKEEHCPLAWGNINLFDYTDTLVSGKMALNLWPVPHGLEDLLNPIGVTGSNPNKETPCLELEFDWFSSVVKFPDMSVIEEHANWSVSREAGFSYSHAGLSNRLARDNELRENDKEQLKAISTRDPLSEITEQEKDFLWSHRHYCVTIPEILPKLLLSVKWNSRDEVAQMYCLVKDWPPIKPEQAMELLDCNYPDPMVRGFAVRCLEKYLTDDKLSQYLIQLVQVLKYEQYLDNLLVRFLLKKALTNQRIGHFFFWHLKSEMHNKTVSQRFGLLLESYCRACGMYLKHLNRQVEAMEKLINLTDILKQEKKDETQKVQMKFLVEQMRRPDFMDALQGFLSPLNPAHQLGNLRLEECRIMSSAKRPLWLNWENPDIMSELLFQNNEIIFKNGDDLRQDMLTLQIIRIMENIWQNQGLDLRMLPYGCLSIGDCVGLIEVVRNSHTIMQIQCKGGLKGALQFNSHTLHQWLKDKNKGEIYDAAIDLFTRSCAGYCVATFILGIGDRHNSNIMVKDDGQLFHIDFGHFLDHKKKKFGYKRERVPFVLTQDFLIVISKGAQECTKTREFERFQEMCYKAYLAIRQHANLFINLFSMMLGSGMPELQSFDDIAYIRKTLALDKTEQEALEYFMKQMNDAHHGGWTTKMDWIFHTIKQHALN
Sequence of Cytochrome P450 2C9 (P11712 whole entry): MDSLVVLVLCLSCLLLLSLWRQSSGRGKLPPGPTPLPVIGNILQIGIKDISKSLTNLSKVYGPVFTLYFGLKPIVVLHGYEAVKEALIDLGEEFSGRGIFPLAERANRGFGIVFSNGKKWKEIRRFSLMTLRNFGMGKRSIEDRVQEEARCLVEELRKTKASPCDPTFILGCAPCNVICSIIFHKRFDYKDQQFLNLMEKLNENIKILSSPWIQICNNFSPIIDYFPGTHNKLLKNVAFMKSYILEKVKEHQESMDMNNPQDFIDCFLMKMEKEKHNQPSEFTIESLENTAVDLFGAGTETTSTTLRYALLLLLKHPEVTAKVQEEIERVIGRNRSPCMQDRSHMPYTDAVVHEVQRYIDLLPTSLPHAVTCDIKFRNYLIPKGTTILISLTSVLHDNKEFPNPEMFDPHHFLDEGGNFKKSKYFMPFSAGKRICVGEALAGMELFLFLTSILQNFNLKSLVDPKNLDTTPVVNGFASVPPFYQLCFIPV
Sequence of Cytochrome P450 3A4 (P08684 whole entry): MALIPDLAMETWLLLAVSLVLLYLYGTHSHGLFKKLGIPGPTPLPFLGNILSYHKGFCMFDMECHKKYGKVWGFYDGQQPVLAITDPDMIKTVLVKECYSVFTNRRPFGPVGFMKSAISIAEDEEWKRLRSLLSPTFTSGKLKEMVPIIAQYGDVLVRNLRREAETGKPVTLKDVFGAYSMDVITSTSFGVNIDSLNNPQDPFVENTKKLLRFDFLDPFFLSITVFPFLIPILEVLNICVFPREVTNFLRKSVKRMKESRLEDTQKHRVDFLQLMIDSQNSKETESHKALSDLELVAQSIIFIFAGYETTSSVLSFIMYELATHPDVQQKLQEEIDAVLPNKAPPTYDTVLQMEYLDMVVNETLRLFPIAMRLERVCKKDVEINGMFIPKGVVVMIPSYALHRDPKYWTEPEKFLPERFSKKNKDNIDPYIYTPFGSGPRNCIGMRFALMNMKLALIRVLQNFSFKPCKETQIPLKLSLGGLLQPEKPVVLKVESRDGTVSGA

| INH (Cytochrome P450 2C9) [µM] | remaining at 0.5 h [1] [%] | INH (Cytochrome P450 2D6) [µM] | IC50 [2] [nM] | IC50 [3] [nM] | IC50 [4] [nM] | INH (Cytochrome P450 3A4) [µM] | INH (Cytochrome P450 2C8) [µM] | IC50 [5] [nM] | Papp [6] [×10⁻⁶ cm/s] | Ratio IC50 (Homo sapiens) | solubility kinetic [7] [µM] | concentration at 1 h [8] [nM] | concentration at 4 h [9] [nM] | SMILES |
| --- | --- | --- | --- | --- | --- | --- | --- | --- | --- | --- | --- | --- | --- | --- |
| 2.2 | 59 | 11.5 | 2.9 | 152 | > 3000 | 2.6 | 3.1 | 277 | – | – | – | – | – | CCc1c(C(=O)N2CCOc3ccc(-c4ccc5nc[nH]c5c4)cc3C2)ccc(S(C)(=O)=O)c1F |
| 1.1 | 64 | 2.3 | 3.5 | 451 | 1090 | 2.8 | 1.6 | 812 | 4.2 | – | – | – | – | CNS(=O)(=O)c1ccc(C(=O)N2CCOc3ccc(-c4ccc5nc[nH]c5c4)cc3C2)cc1 |
| – | – | – | 72.7 | – | 1130 | – | – | – | – | – | – | – | – | O=C(c1ccc(C(=O)C(F)(F)F)cc1)N1CCOc2ccc(-c3cccnc3)cc2C1 |
| – | – | – | 200 | – | 3130 | – | – | – | – | – | – | – | – | O=C(c1ccccc1)N1CCOc2ccc(-c3cnc4ccccc4c3)cc2C1 |
| – | – | – | > 10000 | – | > 10000 | – | – | – | – | – | – | – | – | O=C(c1ccc(C(=O)C(F)(F)F)cc1)N1CCOc2ccccc2C1 |
| 18.8 | 100 | > 20 | 13 | 1180 | 2900 | > 20 | > 20 | 1970 | – | – | – | – | – | CS(=O)(=O)c1ccc(C(=O)N2CCOc3ccc(-c4ccc(N)nc4)cc3C2)cc1 |
| – | 60 | – | 3.5 | 674 | 259 | – | – | – | – | – | – | – | – | O=C(c1ccc(C(=O)C(F)(F)F)cc1)N1CCOc2ccc(-c3ccc4cn[nH]c4c3)cc2C1 |
| 1.6 | 74 | 3.1 | 3.5 | 306 | 1090 | 1.9 | 3.6 | 680 | – | – | – | – | – | O=C(c1ccc(C(F)(F)F)cc1)N1CCOc2ccc(-c3ccc4nc[nH]c4c3)cc2C1 |
| 1.3 | 64 | 4.3 | 2.9 | 1800 | 763 | 6.3 | 13.9 | 1670 | 4.2 | – | – | – | – | NS(=O)(=O)c1ccc(C(=O)N2CCOc3ccc(-c4ccc5nc[nH]c5c4)cc3C2)cc1 |
| – | – | – | 95 | – | 398 | – | – | – | 1.69 | 4 | 40.1 (≈ 19.1 µg/mL) | – | – | O=C(c1ccc(C(=O)C(F)(F)F)cc1)N1CCOc2ccc(-c3cnc4ccccc4c3)cc2C1 |
| 6.4 | 94 | 9.6 | 1.4 | 329 | 2340 | 3.4 | 3.4 | 437 | – | – | – | – | – | Cc1c(C(=O)N2CCOc3ccc(-c4ccc5nc[nH]c5c4)cc3C2)ccc(S(C)(=O)=O)c1F |
| – | – | – | > 10000 | – | > 10000 | – | – | – | – | – | – | – | – | c1ccc2ncc(-c3ccc4c(c3)CNCCO4)cc2c1 |
| – | – | – | 119 | – | 2310 | – | – | – | – | – | – | – | – | O=C(c1ccc(C(=O)C(F)(F)F)cc1)N1CCOc2ccc(-c3ccccc3)cc2C1 |
| – | 68 | – | 6.6 | 591 | 459 | – | – | 1220 | – | – | – | – | – | Cc1cc(C(=O)N2CCOc3ccc(-c4ccc5nc[nH]c5c4)cc3C2)ccc1S(C)(=O)=O |
| – | – | – | 14 | – | 1800 | – | – | – | – | – | – | – | – | CC(=O)c1ccc(C(=O)N2CCOc3ccc(-c4ccc5cn[nH]c5c4)cc3C2)cc1 |
| 2.9 | 51 | 9.3 | 5.7 | 422 | > 3000 | 4.1 | 5.4 | 1010 | – | – | – | – | – | Cc1cc(S(C)(=O)=O)ccc1C(=O)N1CCOc2ccc(-c3ccc4nc[nH]c4c3)cc2C1 |
| – | – | – | 115 | – | 238 | – | – | – | – | – | – | – | – | CC(=O)Nc1cccc(-c2ccc3c(c2)CN(C(=O)c2ccc(C(=O)C(F)(F)F)cc2)CCO3)c1 |
| – | – | – | 204 | – | > 3000 | – | – | – | – | – | – | – | – | CCNc1cc(S(C)(=O)=O)ccc1C(=O)N1CCOc2ccc(-c3ccc4nc[nH]c4c3)cc2C1 |
| 3 | 82 | 8.1 | 4.4 | 342 | 670 | 3.8 | > 20 | 805 | – | – | – | 7800 | 1000 | CS(=O)(=O)c1ccc(C(=O)N2CCOc3ccc(-c4ccc5nc[nH]c5c4)cc3C2)cc1 |
| – | – | – | 73.7 | – | 1460 | – | – | – | – | – | – | – | – | O=C(c1ccc(C(=O)C(F)(F)F)cc1)N1CCOc2ccc(-c3ccc4ccccc4c3)cc2C1 |
| 9 | 58 | 9.2 | 23.2 | 337 | 705 | 3.5 | 5.4 | 1060 | – | – | – | – | – | CS(=O)(=O)c1ccc(C(=O)N2CCOc3ccc(-c4ccc5nc[nH]c5c4)cc3C2)c(Cl)c1 |
| – | 87 | – | 28 | 1180 | > 3000 | – | – | 3300 | – | – | – | – | – | CCCc1cc(S(C)(=O)=O)ccc1C(=O)N1CCOc2ccc(-c3ccc4nc[nH]c4c3)cc2C1 |
| 5.4 | 50 | > 20 | 5.2 | 233 | > 3000 | 2 | 5.6 | 689 | – | – | – | – | – | CCc1cc(S(C)(=O)=O)ccc1C(=O)N1CCOc2ccc(-c3ccc4nc[nH]c4c3)cc2C1 |
| 0.8 | 49 | 4 | 2.3 | 151 | 89 | 2.3 | 6.2 | – | 0.98 | – | < 1 | 1500 | 400 | O=C(c1ccc(C(=O)C(F)(F)F)cc1)N1CCOc2ccc(-c3ccc4nc[nH]c4c3)cc2C1 |
| – | 50 | – | 0.5 | 239 | 89 | – | – | – | – | – | – | 1000 | 200 | Cc1nc2ccc(-c3ccc4c(c3)CN(C(=O)c3ccc(C(=O)C(F)(F)F)cc3)CCO4)cc2[nH]1 |
| – | 23 | – | 4.3 | 503 | 137 | – | – | – | – | – | – | – | – | O=C(c1ccc(C(=O)C(F)(F)F)cc1)N1CCOc2ccc(-c3ccc4[nH]ncc4c3)cc2C1 |
| 4.2 | 45 | 9.2 | 5.2 | 343 | 693 | 3 | 3.4 | 453 | – | – | – | – | – | CS(=O)(=O)c1ccc(C(=O)N2CCOc3ccc(-c4ccc5nc[nH]c5c4)cc3C2)c(Br)c1 |
| – | – | – | 342 | – | 2450 | – | – | – | – | – | – | – | – | CC(=O)c1ccc(C(=O)N2CCOc3ccc(-c4ccc5cnn(C)c5c4)cc3C2)cc1 |
| 1.7 | 72 | 3.3 | 3.6 | 343 | 2170 | 2.2 | 5 | 1080 | – | – | – | – | – | CCS(=O)(=O)c1ccc(C(=O)N2CCOc3ccc(-c4ccc5nc[nH]c5c4)cc3C2)cc1 |
| – | 3 | – | 29.7 | 718 | 1050 | – | – | – | – | – | – | – | – | O=C(c1ccc(C(=O)C(F)(F)F)cc1)N1CCOc2ccc(-c3cn[nH]c3)cc2C1 |
